Reference: ChEMBL document CHEMBL5653606 (J Pharmacol Exp Ther, 2011)
Active and inactive are the calls of the source.

Experiments:
[1] = biological target: T1, Fatty-acid amide hydrolase 1 (Rattus norvegicus, UniProt P97612); experiment: Inhibition of rat FAAH assessed as kinact/Ki ratio incubated for 1 min in presence of glutamate dehydrogenase by 384-well format microplate reader assay
T1 sequence (P97612 whole entry): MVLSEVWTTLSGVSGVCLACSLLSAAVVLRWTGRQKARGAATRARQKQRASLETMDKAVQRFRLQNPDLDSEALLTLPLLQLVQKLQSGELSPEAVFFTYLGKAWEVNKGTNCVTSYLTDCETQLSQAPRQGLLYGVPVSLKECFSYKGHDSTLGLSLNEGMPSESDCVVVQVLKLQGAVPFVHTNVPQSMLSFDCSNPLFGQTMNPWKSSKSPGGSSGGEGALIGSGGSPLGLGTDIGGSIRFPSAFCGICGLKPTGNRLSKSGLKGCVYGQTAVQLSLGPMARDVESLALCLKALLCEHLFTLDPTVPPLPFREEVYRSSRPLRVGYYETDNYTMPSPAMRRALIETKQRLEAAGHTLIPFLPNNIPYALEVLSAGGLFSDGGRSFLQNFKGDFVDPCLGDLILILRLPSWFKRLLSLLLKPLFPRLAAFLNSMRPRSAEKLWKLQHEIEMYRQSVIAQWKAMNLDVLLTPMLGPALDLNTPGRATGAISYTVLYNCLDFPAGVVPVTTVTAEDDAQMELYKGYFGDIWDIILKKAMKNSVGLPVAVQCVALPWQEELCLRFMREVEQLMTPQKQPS

Rattus norvegicus = experiment: Antihyperalgesic activity in CFA induced Sprague-Dawley rat assessed as complete reduction of mechanical allodynia at 3 mg/kg, po in presence of CB1 antagonist SR141716 and CB2 antagonist SR144528 by von frey test; type: functional, organism-based
How it was run: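 Male Sprague-Dawley rats (200–250 g) given 150 μl CFA (1 mg/ml in mineral oil) intraplantar in the hind paw. Mechanical paw withdrawal thresholds read with Von Frey hairs on day 5 postinjection. Dosed orally as nanocrystalline suspension in 2% polyvinylpyrrolidone/0.15% SDS in water, 10 ml/kg. PWTs taken 4 h postdose for dose-response, or at 1, 2, 4, 8, 24 h for time course.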

[2] = biological target: T2, Fatty-acid amide hydrolase 1 (Mus musculus) (UniProt O08914); experiment: Inhibition of FAAH in mouse brain at 10 uM in presence of FP-rhodamine by competitive activity-based protein profiling method; type: tissue-based
T2 sequence (whole entry): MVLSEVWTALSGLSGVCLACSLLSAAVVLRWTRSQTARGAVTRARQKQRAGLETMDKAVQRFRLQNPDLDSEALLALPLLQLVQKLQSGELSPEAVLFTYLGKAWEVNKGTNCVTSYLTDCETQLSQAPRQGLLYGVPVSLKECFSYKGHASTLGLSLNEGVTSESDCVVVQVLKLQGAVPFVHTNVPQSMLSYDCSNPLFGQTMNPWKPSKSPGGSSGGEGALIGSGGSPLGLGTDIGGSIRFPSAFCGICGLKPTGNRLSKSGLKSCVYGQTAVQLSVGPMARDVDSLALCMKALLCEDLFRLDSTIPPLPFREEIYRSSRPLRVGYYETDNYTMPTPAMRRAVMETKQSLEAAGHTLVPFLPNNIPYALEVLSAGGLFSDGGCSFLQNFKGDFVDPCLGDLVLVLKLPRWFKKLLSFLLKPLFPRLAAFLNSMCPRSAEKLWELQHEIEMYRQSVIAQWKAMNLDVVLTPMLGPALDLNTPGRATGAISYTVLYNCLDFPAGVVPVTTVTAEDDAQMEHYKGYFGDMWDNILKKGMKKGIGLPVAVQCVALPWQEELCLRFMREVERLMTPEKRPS
How it was run: (§1)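 Competitive ABPP on human and mouse brain, liver and heart proteomes (membrane and soluble fractions), exposed to compound at 10 or 100 μM or to DMSO. Serine hydrolases were then labeled with FP-rhodamine. Gels were read by fluorescence scanning, and loss of band labeling (FAAH or other hydrolases by kDa) was judged.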

[3] = biological target: T3, Fatty-acid amide hydrolase 1 (Homo sapiens, UniProt O00519); experiment: Inhibition of human FAAH assessed as kinact/Ki ratio incubated for 30 min in presence of glutamate dehydrogenase by 384-well format microplate reader assay
T3 sequence (O00519 whole entry): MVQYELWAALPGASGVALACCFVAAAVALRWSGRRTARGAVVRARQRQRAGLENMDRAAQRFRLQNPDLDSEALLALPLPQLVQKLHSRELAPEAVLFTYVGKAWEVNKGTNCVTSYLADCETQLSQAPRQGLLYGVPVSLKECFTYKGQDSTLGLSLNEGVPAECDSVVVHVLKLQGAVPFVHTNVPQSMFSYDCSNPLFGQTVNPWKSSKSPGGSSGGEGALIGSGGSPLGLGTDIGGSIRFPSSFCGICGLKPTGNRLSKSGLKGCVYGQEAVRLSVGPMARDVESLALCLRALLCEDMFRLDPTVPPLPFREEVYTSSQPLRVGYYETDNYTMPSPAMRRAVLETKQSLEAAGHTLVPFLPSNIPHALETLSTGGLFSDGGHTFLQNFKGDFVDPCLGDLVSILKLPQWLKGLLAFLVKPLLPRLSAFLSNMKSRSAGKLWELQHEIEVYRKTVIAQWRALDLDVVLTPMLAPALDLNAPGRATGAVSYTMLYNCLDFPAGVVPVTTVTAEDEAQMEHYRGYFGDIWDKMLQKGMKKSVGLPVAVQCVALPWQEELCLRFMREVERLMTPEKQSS

[4] = Ratio of drug concentration in CFA induced Sprague-Dawley rat brain to plasma at 0.1 to 10 mg/kg, po by LC/MS analysis; type: ADME, organism-based; conditions: brain and plasma, dose 0.1-10 mg/kg
How it was run: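 Male Sprague-Dawley rats (200–250 g) received 150 μl CFA (1 mg/ml suspension in mineral oil) into the plantar hind paw. On day 5 they were dosed orally at 0.003–10 mg/kg as a nanocrystalline suspension in 2% polyvinylpyrrolidone/0.15% SDS in H₂O at 10 ml/kg. Drug levels were measured in brain tissue and plasma in the dose-response study, where PWTs were read at 4 h post-dose.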

[5] = biological target: T1, Fatty-acid amide hydrolase 1; experiment: Inhibition of rat FAAH assessed as kinact/Ki ratio incubated for 15 min in presence of glutamate dehydrogenase by 384-well format microplate reader assay
Mus musculus = experiment: Antinociceptive activity in C57BL6/J mouse assessed as effect in body temperature at 1 to 10 mg/kg, po administered for 4 hrs; type: functional, organism-based; conditions: dose 1-10 mg/kg
How it was run: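 Male C57BL/6J mice, 7 weeks old, n = 8/group, dosed orally at 1 or 10 mg/kg in PEG 300 (4 ml/kg). Tetrad tested 4 h postdose: locomotor activity, tail-immersion thermal nociception, catalepsy (assessed 60 s), body temperature. Means ± S.E.M. versus vehicle.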

[6] = biological target: T4, Fatty-acid amide hydrolase 1 (Rattus norvegicus) (UniProt P97612); experiment: In vivo inhibition of FAAH in CFA induced Sprague-Dawley rat plasma assessed as elevation of PEA level at 1 mg/kg, po measured for 1 to 24 hrs; type: functional, organism-based; conditions: time 1-24 hrs
T4 sequence (whole entry): T1 sequence (P97612 whole entry)

[7] = biological target: T5, Fatty-acid amide hydrolase 1 (Homo sapiens) (UniProt O00519); experiment: Inhibition of FAAH in human brain at 100 uM in presence of FP-rhodamine by competitive activity-based protein profiling method; type: tissue-based; how it was run: as §1
T5 sequence (whole entry): T3 sequence (O00519 whole entry)

IC50 [1]: 43.1 nM
inhibition [2]: Active
IC50 [3]: 10.7 nM
Kp [4]: 1.3
IC50 [5]: 26.7 nM
inhibition [6]: Active
inhibition [7]: Active
SMILES: O=C(Nc1cccnn1)N1CCC(=Cc2cccc(Oc3ccc(C(F)(F)F)cn3)c2)CC1
Activity (Rattus norvegicus): Active
Activity (Mus musculus): Non-Toxic
